In the library only some 3.1% were active in any assay of this set; here they are far more common.
SENP8 block-1 – SENP8 (human) protease inhibition. Q96LD8. recombinant SENP8, Nedd8 substrate fluorescence. inhibition, % at 20 µM. actives 0.64% (n = 360,000). AID 602440; in the data active = inhibition mostly above about 40%, no sharp cut-off; inactive = mostly below about 27%
UBC13 polyUb – blocks human UBC13 polyubiquitin chain formation | P61088 | TR-FRET | inhibition, % at 20 µM | actives 0.47% (n = 330,000) | AID 485273; in the data active = inhibition above about 45%, passing the limit was not always enough
SENP8 block-2 – inhibitors of human SENP8 protease. Q96LD8. purified SENP8, Z-RLRGG-aminoluciferin cleavage, luminescence. inhibition, % at 10 µM. actives 1.2% (n = 330,000); in the data active = inhibition above about 50%
SENP7 block – blocks the human protease SENP7; actives 1.5% (n = 330,000); AID 434973; inhibition, % at 5 µM; Q9BQF6; recombinant SENP7, Z-RLRGG-aminoluciferin luminescence, 40 min;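 active = inhibition above about 50% at the single test dose, limit read from the data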;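 also: plate controls were DMSO with enzyme for no effect and no enzyme buffer wells for full effect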
Apaf1 inhib – human Apaf-1 inhibition; O14727; reconstituted apoptosome caspase-3 activity, DEVD-Rh110 fluorescence; inhibition, % at 20 µM; actives 0.71% (n = 330,000); AID 489030; active = inhibition of at least 40% at 20 µM;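 also: plate controls were DMSO wells for no effect and DEVD-CHO caspase inhibitor wells for full effect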
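Material: cell-free apoptosome with Apaf-1, procaspase-3 and caspase-9; Buffer or medium: Hepes pH 7.5 with detergent and BSA; Reagent: cytochrome c trigger plus (Z-DEVD)2-Rh110 caspase-3 substrate; Times: compound with Apaf-1, dATP, procaspase-3 30 min, then 50 min reaction, room temperature; Technique: Rh110 fluorescence intensity.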
SENP6 inh – SENP6 protease inhibition. Q9GZR1. Recombinant SENP6 catalytic domain, aminoluciferin luminescence. inhibition, % at 10 µM. actives 1.8% (n = 330,000). AID 2599;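 active = inhibition above about 50% at the single tested dose, limit read from the data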;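 also: plate controls were DMSO wells with enzyme for no effect and DMSO wells lacking enzyme for full effect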
SENP8 confirm – human SENP8 inhibition, confirmed | shares compounds with SENP7 block | Recombinant SENP8, Z-RLRGG-aminoluciferin luminescence, 60 min | inhibition, % at 12.5 µM | actives 40% (n = 6,200) | AID 488912;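 active = mean inhibition across replicates above about 50%, limit read from the data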
SENP6 conf – confirmation of human SENP6 protease inhibitors; actives 58% (n = 6,200); recombinant SENP6, Z-RLRGG-aminoluciferin luminescence; inhibition, % at 12.5 µM; shares compounds with SENP7 block
SENP7 confirm – human SENP7 inhibition, confirmed. shares compounds with SENP7 block. recombinant SENP7, Z-RLRGG-aminoluciferin luminescence, 40 min. inhibition, % at 12.5 µM. actives 69% (n = 6,200). AID 488917
Casp3 select – caspase-3 inhibition (SENP selectivity assay); inhibition, % at 12.5 µM; AID 488918; purified caspase-3, Z-DEVD-aminoluciferin luminescence, 60 min; actives 60% (n = 6,200); shares compounds with SENP7 block;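 active = mean inhibition above about 50%, limit read from the data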;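 also: plate controls were enzyme with DMSO for no effect and wells without caspase-3 for full effect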
SENP luc ctr – interferes with luciferase luminescence in SENP counter-screen; shares compounds with SENP7 block; actives 39% (n = 6,200); Pre-incubated SENP8/Z-RLRGG-aminoluciferin, luciferase luminescence interference; inhibition, % at 12.5 µM;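 active = mean inhibition above about 50% when retested at one dose, limit read from the data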;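 also: plate controls were DMSO wells with completed reaction for no effect and substrate without enzyme for full effect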
Apaf-1 inh conf – Apaf-1 inhibition, single-dose confirmed; shares compounds with Apaf1 inhib; reconstituted apoptosome, caspase-3 DEVD-Rh110 fluorescence; inhibition, % at 20 µM; actives 25% (n = 1,800);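 active = mean inhibition of at least 40% at 20 µM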;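 also: plate controls were DMSO wells for no effect and DEVD-CHO caspase inhibitor control wells for full effect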
Rh110 quench – Rh110 signal interference in Apaf-1 inhibitor counter-screen; shares compounds with Apaf1 inhib; Rh110 fluorescence interference, quenched caspase reaction; activation (fluorescence interference), % at 20 µM; 1,800 tested, under 10 active; AID 504615;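 active = signal rise of 40% or more at 20 µM, treated as a fluorescence artifact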
Apaf1 inh interf – Apaf-1 inhibitor counter-screen fluorescence artifact; 460 tested, under 10 active; shares compounds with Apaf1 inhib; IC50, µM; fluorescence interference counterscreen, Apaf-1 assay format; call rule not given here
An asterisk follows results filed as active; i = inactive; x = no result shown.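 The calls were made as follows, unless noted: active = mean inhibition above about 50% in the one-dose retest (limit read from the data); inactive = the rest.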

SMILES	SENP8 block-1	UBC13 polyUb	SENP8 block-2	SENP7 block	Apaf1 inhib	SENP6 inh	SENP8 confirm	SENP6 conf	SENP7 confirm	Casp3 select	SENP luc ctr	Apaf-1 inh conf	Rh110 quench	others
CC(=O)c1cc2cccc(OC3(C)CCN(Cc4ccc(-c5ccccn5)cc4)C3)c2o1 (stereo not drawn)	12	x	x	x	x	x	x	x	x	x	x	x	x
COc1ccc(OC)c(Nc2cc3ccccc3c(=O)[nH]2)c1	i	-102	88*	97*	97*	94*	31	74*	41	11	-8	94*	5	Apaf1 inh interf=>100
CCC(C)c1ccc(O)c(NC(=S)NC(=O)c2cccs2)c1 (stereo not drawn)	20	x	x	x	x	x	x	x	x	x	x	x	x
O=[N+]([O-])c1ccc(C=Nc2cccc3ccccc23)s1	-394	-23	47	41	68*	58*	5	2	-5	-5	-4	10	-1
O=C(NC1(O)C(=O)c2ccccc2C1=O)c1ccc(C(F)(F)F)cc1	81*	-38	67*	80*	96*	74*	79*	91*	84*	8	6	98*	13	Apaf1 inh interf=>100
COc1ccc(/C=N/Nc2ncc(-c3ccccc3)cn2)c(OC)c1	-88	-19	-1	-3	18	-24	x	x	x	x	x	x	x
CCCOc1cc2c(C#N)c(N3CCCC3)nc(N)c2c(N)n1	i	-143	67*	61*	98*	85*	39	75*	39	x	0	73*	3	Apaf1 inh interf=>100
CCOc1[nH]n(-c2ccccc2)c(=O)c1C=Nc1ccccc1	16	5	-7	-4	4	-7	x	x	x	x	x	x	x
CCOC(=O)C1C(=O)CC(C)(O)C(C(=O)OCC)C1c1ccccc1 (stereo not drawn)	8	-6	-4	-5	9	-5	x	x	x	x	x	x	x
N#Cc1cccc(C=C(C(=O)c2ccccc2)c2ccccc2)c1	7	x	x	x	x	x	x	x	x	x	x	x	x
OCCNC(=S)Nc1ccc2nsnc2c1	-12	-47	61*	32	97*	82*	11	23	18	9	4	13	4
Cc1ccc(C(C[N+](=O)[O-])c2c(C)[nH]n(-c3ccccc3)c2=O)cc1 (stereo not drawn)	61*	-18	26	39	93*	54*	25	50	24	3	6	44*	1	Apaf1 inh interf=>100
COc1ccc(/C=N/Nc2cc(N3CCCC3)nc(N3CCCC3)n2)cc1	-15	-12	14	38	93*	52*	16	51*	34	4	3	96*	5	Apaf1 inh interf=>100
CC(C)NC(=O)C1(C)CN(S(C)(=O)=O)CC(=O)N1Cc1cccc(C(F)(F)F)c1 (stereo not drawn)	25	x	x	x	x	x	x	x	x	x	x	x	x
CC(C)c1csc(CN2CCC(C(=O)Nc3cccc(-c4ccco4)c3)CC2)n1	-5	x	x	x	x	x	x	x	x	x	x	x	x
Oc1cccc(/C=N/Nc2cc(N3CCCC3)nc(N3CCCC3)n2)c1	-27	6	10	51*	97*	57*	16	66*	27	4	11	99*	11	Apaf1 inh interf=>100
Cc1c(CCOC(=O)C23CC4CC(CC(C4)C2)C3)sc[n+]1Cc1ccccc1	9	14	-5	-9	1	-13	x	x	x	x	x	x	x
c1ccc(-c2cn3nc4c(nc3n2)CCCC4)cc1	-436	-20	46	26	57*	50*	86*	94*	96*	94*	36	27	4
N#Cc1cc2ccc(N3CCOCC3)cc2cc1C#N	-280	-30	88*	-7	82*	91*	15	22	3	4	-2	10	10
NCCCC[C@H]1CNC(=S)N1CCc1cc(C(F)(F)F)cc(C(F)(F)F)c1	19	22	-7	3	39	-3	x	x	x	x	x	x	x
CCOc1ccc(NC(=S)Nc2cccc3ccccc23)cc1	-404	-24	50*	34	66*	88*	9	9	11	3	10	-16	1
CCCCNC(=O)C1(C)CCN1C(=O)c1cccc2c1OCCO2 (stereo not drawn)	14	x	x	x	x	x	x	x	x	x	x	x	x
O=C(N/N=C/c1c(Cl)cccc1Cl)c1cccc(F)c1	9	2	-19	15	3	-11	x	x	x	x	x	x	x
COc1cccc(-c2cc(C(=O)N3CCOCC3)no2)c1	12	0	3	24	5	31	x	x	x	x	x	x	x
CCN(CC)C(=O)C1=C(C)N(Cc2ccc(OC)cc2)C(=O)C(CC(=O)NCCN2CCOCC2)C1 (stereo not drawn)	-15	x	x	x	x	x	x	x	x	x	x	x	x
SMILES	SENP8 block-1	UBC13 polyUb	SENP8 block-2	SENP7 block	Apaf1 inhib	SENP6 inh	SENP8 confirm	SENP6 conf	SENP7 confirm	Casp3 select	SENP luc ctr	Apaf-1 inh conf	Rh110 quench	others
COc1cccc(C(C[N+](=O)[O-])c2c(C)[nH]n(-c3ccccc3)c2=O)c1 (stereo not drawn)	73*	-23	65*	85*	97*	83*	8	8	2	-3	-2	16	-7
Cc1cc(/C=N/Nc2ncnc(N)c2[N+](=O)[O-])c(C)n1-c1ccccc1	55*	-60	94*	97*	-12	0	6	61*	95*	52*	11	x	x
COc1ccccc1Cc1c(-c2cccc(Br)c2)nc2c(C)cc(Br)cn12	-29	x	x	x	x	x	x	x	x	x	x	x	x
COc1ccc(-c2csc(Nc3cccc(C)n3)n2)cc1C	17	x	x	x	x	x	x	x	x	x	x	x	x
COc1ccc(C(=O)Oc2ccc[nH]c2=O)cc1	14	-8	-17	-3	-1	-26	x	x	x	x	x	x	x
N#Cc1c(N)n(CCNC(=O)c2ccc(Cl)cc2)c2nc3ccccc3nc12	i	-2	42	41	67*	70*	4	6	5	2	-5	22	4
CCCCNc1cc(NC(C)=O)cc2cc(OC)c(OC)cc12	-272	-42	32	-10	62*	51*	27	55*	15	2	1	83*	-1	Apaf1 inh interf=>100
